Screening results: PubChem, several laboratories
Hits are enriched below; roughly 2.9% of the tested compounds scored in any of these assays.
SENP7 block = SENP7 protease inhibitors, primary screen, biochemical, luminescence, uHTS; Sentrin-specific protease 7 (Homo sapiens), Q9BQF6; recombinant SENP7, Z-RLRGG-aminoluciferin luminescence, 40 min; inhibition, % at 5 µM; 330,000 tested, 1.5% active;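 active means inhibition above about 50% at the single test dose, limit read from the data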;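 further: plate controls were DMSO with enzyme for no effect and no enzyme buffer wells for full effect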
SENP8 block-1 = SENP8 protease inhibitors, primary screen, biochemical, luminescence; Sentrin-specific protease 8 (Homo sapiens), Q96LD8; 330,000 tested, 1.2% active; purified SENP8, Z-RLRGG-aminoluciferin cleavage; AID 2540, 2010; inhibition, % at 10 µM; in the data active means inhibition above about 50%
Target sequence (Q96LD8 whole entry, looked up): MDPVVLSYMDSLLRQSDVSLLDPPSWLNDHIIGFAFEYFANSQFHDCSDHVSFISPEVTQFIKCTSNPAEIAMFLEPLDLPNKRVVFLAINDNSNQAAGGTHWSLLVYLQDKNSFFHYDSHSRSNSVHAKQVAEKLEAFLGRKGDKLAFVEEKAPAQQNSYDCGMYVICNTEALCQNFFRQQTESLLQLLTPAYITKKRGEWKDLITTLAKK
SENP6 inh = SENP6 protease inhibitors, primary screen, biochemical, luminescence, uHTS; Sentrin-specific protease 6 (Homo sapiens), Q9GZR1; Recombinant SENP6 catalytic domain, aminoluciferin luminescence; inhibition, % at 10 µM; 330,000 tested, 1.8% active;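 active means inhibition above about 50% at the single tested dose, limit read from the data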;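 further: plate controls were DMSO wells with enzyme for no effect and DMSO wells lacking enzyme for full effect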
Target sequence (Q9GZR1 628-1112 limits assumed): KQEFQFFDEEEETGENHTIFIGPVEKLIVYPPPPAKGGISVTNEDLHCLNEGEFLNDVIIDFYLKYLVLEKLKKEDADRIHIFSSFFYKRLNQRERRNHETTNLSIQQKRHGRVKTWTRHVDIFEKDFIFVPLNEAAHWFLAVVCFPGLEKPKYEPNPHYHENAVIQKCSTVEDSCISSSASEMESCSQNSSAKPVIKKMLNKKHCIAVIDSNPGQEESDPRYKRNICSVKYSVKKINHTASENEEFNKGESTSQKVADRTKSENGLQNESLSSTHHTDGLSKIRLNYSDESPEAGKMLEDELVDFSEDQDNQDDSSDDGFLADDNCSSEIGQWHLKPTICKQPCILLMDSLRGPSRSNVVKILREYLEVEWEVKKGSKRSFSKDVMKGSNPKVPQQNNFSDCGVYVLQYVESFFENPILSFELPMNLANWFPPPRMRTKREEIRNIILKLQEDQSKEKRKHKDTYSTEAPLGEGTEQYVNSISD
SENP8 block-2 = human SENP8 protease inhibitors, primary screen, biochemical, fluorescence, Nedd8 protein substrate, uHTS; inhibition, % at 20 µM; 360,000 tested, 0.64% active; Sentrin-specific protease 8 (Homo sapiens), Q96LD8; AID 602440, 2012; recombinant SENP8; in the data active means inhibition mostly above about 40%, no sharp cut-off; inactive means mostly below about 27%
SENP1 FRET inh = human SENP1 catalytic domain inhibitors, primary screen, biochemical, FRET, uHTS; AID 624204, 2012; recombinant SENP1 catalytic domain, CyPet-SUMO1-YPet FRET cleavage; inhibition, % at 10 µM; Sentrin-specific protease 1 (Homo sapiens), Q9P0U3; 360,000 tested, 0.21% active;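 active means inhibition at least 30% at 10 µM, raw YFP signal under a set limit, fluorescence ratio 0.5 to 1.5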;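 further: 0% = enzyme with DMSO and 100% = no enzyme wells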
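Assay system: hSENP1 catalytic domain, recombinant. Amount: SENP1 enzyme, 20 pM final. Schedule: 50 min reaction, RT, dark. Technique: FRET, CFP and YFP emission. Control set: no-enzyme wells low, DMSO-plus-enzyme wells high control.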
HSP90 inh = HSP90 inhibitors, primary screen, cell lysate, luminescence; Heat shock protein HSP 90 (rabbit reticulocyte lysate; luciferase refolding); Rabbit reticulocyte lysate, luciferase refolding luminescence, 3 h; inhibition, % at 5.6 µM; 290,000 tested, 0.91% active; AID 1789, 2009;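 active means inhibition above the screen-wide mean plus 3 SD, computed separately per campaign, cut at about 16% in these data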;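 further: 0% = DMSO wells and 100% = 60 µM geldanamycin wells; inhibitors lower the luminescence because luciferase stays unfolded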
SENP8 confirm = SENP8 protease inhibitors, retest, confirmation, biochemical, luminescence, single concentration; shares compounds with SENP7 block; Recombinant SENP8, Z-RLRGG-aminoluciferin luminescence, 60 min; inhibition, % at 12.5 µM; 6,200 tested, 40% active; AID 488912, 2010;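 active means mean inhibition across replicates above about 50%, limit read from the data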
SENP6 confirm = SENP6 protease inhibitors, confirmation, biochemical, luminescence, single concentration; shares compounds with SENP7 block; recombinant SENP6, Z-RLRGG-aminoluciferin luminescence; inhibition, % at 12.5 µM; 6,200 tested, 58% active; AID 488915, 2010
SENP7 confirm = SENP7 protease inhibitors, retest, confirmation, biochemical, luminescence, single concentration; AID 488917, 2010; 6,200 tested, 69% active; shares compounds with SENP7 block; recombinant SENP7, Z-RLRGG-aminoluciferin luminescence, 40 min; inhibition, % at 12.5 µM
Casp3 SENP sel = caspase-3 protease inhibitors, confirmation, selectivity assay for SENP inhibitor project, biochemical, single concentration. shares compounds with SENP7 block. purified caspase-3, Z-DEVD-aminoluciferin luminescence, 60 min. inhibition, % at 12.5 µM. 6,200 tested, 60% active. AID 488918, 2010;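 active means mean inhibition above about 50%, limit read from the data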;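 further: plate controls were enzyme with DMSO for no effect and wells without caspase-3 for full effect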
SENP luc ctr = interferes with luciferase luminescence in SENP counter-screen. 6,200 tested, 39% active. shares compounds with SENP7 block. Pre-incubated SENP8/Z-RLRGG-aminoluciferin, luciferase luminescence interference. inhibition, % at 12.5 µM;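 active means mean inhibition above about 50% when retested at one dose, limit read from the data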;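 further: plate controls were DMSO wells with completed reaction for no effect and substrate without enzyme for full effect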
An asterisk follows results filed as active; i = inactive; · = no result shown.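 How the source made its calls, unless noted: active means mean inhibition above about 50% in the one-dose retest (limit read from the data); inactive means the rest.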

SMILES | SENP7 block | SENP8 block-1 | SENP6 inh | SENP8 block-2 | SENP1 FRET inh | HSP90 inh | SENP8 confirm | SENP6 confirm | SENP7 confirm | Casp3 SENP sel | SENP luc ctr
NC(=O)c1ccsc1NC(=O)c1ccc(N2CCCC2=O)cc1 | 88.9* | 86.9* | 90.3* | -286.0 | -11.5 | 11.7 | 91.5* | 90.9* | 99.5* | 94.0* | 12.0
O=C(COC(=O)c1ccccc1Nc1ccc(SC(F)F)cc1)NCc1ccco1 | 40.0 | 16.0 | 65.1* | -136.6 | -2.9 | -4.3 | -25.4 | 5.8 | 2.7 | 5.2 | 2.5
Fc1ccccc1Cc1noc(CN(Cc2ccccn2)CC2CCCO2)n1 (stereo not given) | 7.4 | -3.9 | -10.8 | 4.3 | 3.4 | -7.6 | · | · | · | · | ·
Cc1cccc(/N=C/c2c(O)[nH]c3ccccc23)n1 | 3.3 | 74.9* | 88.0* | -3.3 | -12.0 | -1.0 | 3.5 | 73.2* | 94.2* | 71.6* | 37.8
Fc1ccc(-c2csc(Nc3ccccn3)n2)cc1 | 89.7* | 83.5* | 86.9* | 7.8 | -2.1 | 4.9 | 91.2* | 92.2* | 99.8* | 70.1* | 58.4*
COc1ccc(/C=C(\C#N)C(=O)c2cccn2C)cc1 | 78.2* | 69.1* | 78.9* | 18.3 | -2.7 | -0.7 | 87.3* | 87.3* | 94.0* | 72.4* | 82.4*
O=C(NCc1cccs1)C(=O)c1cn(CC(=O)N2CCOCC2)c2ccccc12 | 7.8 | 5.1 | -7.6 | 8.5 | -1.3 | 2.0 | · | · | · | · | ·
O=C(Nc1ccc(NC(=O)C2CC2)nc1)c1cnccn1 | 5.4 | 2.9 | -14.6 | 7.8 | 1.8 | -1.3 | · | · | · | · | ·
COc1ccc([C@H]2CC(=O)C=C(c3cc(OC)ccc3OC)C2)cc1 | -1.0 | -10.6 | -15.5 | -86.4 | -1.2 | · | · | · | · | · | ·
CCc1c(C)sc(NC(=O)Cc2ccccc2C)c1C(=O)N1CCOCC1 | -4.7 | -9.4 | -11.6 | -2.9 | 0.7 | -7.0 | · | · | · | · | ·
O=C(O)c1cccc(-n2cc(-c3cccc(C(F)(F)F)c3)cn2)c1 | 59.2* | 78.1* | 85.3* | 21.6 | -0.6 | 7.9 | -5.9 | 86.9* | 96.9* | 11.4 | 90.9*
O=C(Nc1ccc2c(c1)OCCO2)c1cccc(C(=O)Nc2ccc3c(c2)OCCO3)c1 | -3.4 | 4.8 | 3.8 | 13.7 | 0.9 | -2.5 | · | · | · | · | ·
COc1ccc(/C=C2\SC(=S)N(CCC(=O)Nc3ccc(O)cc3)C2=O)cc1 | -5.9 | 8.6 | -3.1 | 17.1 | -10.3 | 1.1 | · | · | · | · | ·
COc1cc2sc3cc(NCC[C@@H]4CCCN4C)ccc3c(=O)c2cc1OC | 52.8* | 50.2* | 57.0* | i | -26.3 | · | 9.3 | 9.1 | 13.3 | 30.2 | 36.9
Cc1ccc(Sc2ncccc2N)cc1 | 25.2 | 20.2 | 67.4* | -32.4 | -12.9 | · | -25.2 | -16.0 | -12.4 | -10.1 | -4.5
Cc1ccc(SCC(=O)NCCN2C(=O)CSC2=O)cc1C | 1.6 | 3.6 | -10.4 | 12.0 | 1.6 | 3.5 | · | · | · | · | ·
Cc1ncoc1C(=O)Nc1ccc(Oc2ccccc2)cc1 | 56.0* | 32.2 | 62.1* | 11.9 | 3.2 | -0.8 | 51.0* | 45.6 | 78.4* | 44.3 | 61.6*
Clc1ccccc1N/N=C/c1ccc2c(c1)OCO2 | 74.1* | 88.7* | 95.9* | 0.5 | -2.5 | -4.7 | 97.5* | 98.7* | 101.9* | 91.4* | 89.2*
c1ccc(Nc2nc(-c3cccnc3)cs2)nc1 | 81.3* | 54.5* | 88.0* | 3.7 | 3.5 | 1.2 | 16.7 | 35.0 | 87.5* | 78.7* | 16.4
COC(=O)Cc1ccc2sc(-c3ccccc3)nc2c1 | 100.3* | 94.5* | 93.9* | -0.1 | 1.4 | -2.8 | 96.5* | 97.7* | 101.1* | 95.5* | 94.2*
Cc1nc(-c2ccc(NC(=O)/C=C\C(=O)O)cc2)cs1 | -6.1 | 8.6 | -17.6 | 16.1 | 2.4 | -0.4 | · | · | · | · | ·
c1csc(-c2nc3ccccc3[nH]2)c1 | 39.0 | 3.0 | 53.0* | i | 5.1 | -4.0 | 32.9 | 31.1 | 69.2* | 65.9* | 20.7
Cc1noc(C)c1COc1ccccc1C(=O)NCc1ccco1 | 9.3 | 3.7 | -2.8 | 3.8 | 2.1 | · | · | · | · | · | ·
CN=C1S/C(=C\c2ccc(N3CCCC3)c(F)c2)C(=O)N1C | 70.8* | 12.3 | 73.3* | -60.8 | -29.8 | 0.2 | 2.1 | 5.6 | 19.5 | 29.0 | 0.9
Cc1nc(-c2noc(-c3ccccc3Cl)n2)c(C(F)(F)F)o1 | 64.8* | 70.2* | 78.2* | 19.8 | 2.2 | 4.1 | 24.4 | 56.6* | 78.4* | 69.8* | 39.8
SMILES | SENP7 block | SENP8 block-1 | SENP6 inh | SENP8 block-2 | SENP1 FRET inh | HSP90 inh | SENP8 confirm | SENP6 confirm | SENP7 confirm | Casp3 SENP sel | SENP luc ctr
C(=N\Nc1nc2ccccc2[nH]1)/c1ccc2c(c1)OCO2 | · | · | · | -240.9 | 0.4 | 4.4 | · | · | · | · | ·
COC(=O)c1ccc(/C(O)=C(\C#N)c2nc3ccccc3s2)cc1 | -10.9 | 87.6* | 90.9* | 6.3 | -3.8 | -4.9 | 10.9 | 37.8 | 23.1 | 25.8 | 1.6
CCOC(=O)c1ccc(NC(=O)/C=C/c2cccs2)cc1 | 78.9* | 62.4* | 80.8* | -56.4 | 2.1 | 4.2 | 53.1* | 53.3* | 83.6* | 31.9 | 37.5
c1ccc(CSc2nnc(-c3cccs3)o2)cc1 | -2.4 | -1.1 | 1.2 | -0.5 | 1.9 | -0.1 | · | · | · | · | ·
Cc1c(C(=O)N2CCC(C)CC2)oc2ccc(S(=O)(=O)N3CCC4(CC3)OCCO4)cc12 | 75.1* | 3.4 | 5.7 | 7.6 | 1.2 | 2.3 | 6.0 | 7.8 | 6.6 | 2.8 | 1.7
CSc1cccc(NC(=O)/C=C/c2ccc(Cl)cc2)c1 | 59.2* | 38.2 | 65.8* | 9.4 | 0.7 | -3.5 | 53.8* | 58.7* | 83.6* | 32.9 | 51.4*
O=C(Nc1cccc(/C=C/c2nc3ccccc3c(=O)[nH]2)c1)c1ccccc1Cl | 37.3 | -7.9 | 1.4 | -104.7 | -2.6 | 0.2 | · | · | · | · | ·
COc1ccc(-c2nnc(-c3ccccc3)o2)cc1OC | 63.7* | 34.8 | 58.4* | -304.1 | 0.1 | -0.4 | 49.5 | 49.5 | 83.7* | 76.5* | 68.0*
